Test results taken from ChEMBL document CHEMBL1142148, “Antibiotic susceptibility profile of bifidobacteria as affected by oxgall, acid, and hydrogen peroxide stress” (2007).
In brackets after ≈: the same amount, converted by molar mass.

What was measured:
[1] = system: Bifidobacterium animalis; test: Antimicrobial activity against Bifidobacterium animalis ATCC 27536; type: functional
Procedure, shortened: (§1)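 Broth microdilution in MRS plus 0.05% L-cysteine-HCl. Mid-log culture adjusted to OD650 0.1, giving about 2.5 × 10^4 to 5.0 × 10^4 CFU/well, then added to twofold serial dilutions of agent. Plates incubated anaerobically at 37°C for 18 h and read at OD650. MIC is the lowest concentration matching the uninoculated blank OD, taken as the median of four repeats.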

[2] = system: Bifidobacterium bifidum; test: Antimicrobial activity against Bifidobacterium bifidum R0071; type: functional; procedure, shortened: as §1
[3] = system: Bifidobacterium bifidum; test: Antimicrobial activity against Bifidobacterium bifidum ATCC 15696; type: functional; procedure, shortened: as §1
[4] = system: Bifidobacterium bifidum; test: Antimicrobial activity against Bifidobacterium bifidum BB12; type: functional; procedure, shortened: as §1
[5] = system: Bifidobacterium breve; test: Antimicrobial activity against Bifidobacterium breve ATCC 15700; type: functional; procedure, shortened: as §1
[6] = Antimicrobial activity against Bifidobacterium infantis ATCC 15697; type: functional, Bifidobacterium longum subsp. infantis; settings: Bifidobacterium longum; procedure, shortened: as §1
[7] = system: Bifidobacterium longum; test: Antimicrobial activity against Bifidobacterium longum ATCC 15708; type: functional; procedure, shortened: as §1
[8] = system: Bifidobacterium longum; test: Antimicrobial activity against Bifidobacterium longum R0175; type: functional; procedure, shortened: as §1
[9] = system: Bifidobacterium longum; test: Antimicrobial activity against Bifidobacterium longum P/N 601377; type: functional; procedure, shortened: as §1
[10] = system: Bifidobacterium pseudolongum; test: Antimicrobial activity against Bifidobacterium pseudolongum ATCC 25562; type: functional; procedure, shortened: as §1
[11] = system: Bifidobacterium thermophilum; test: Antimicrobial activity against Bifidobacterium thermophilum ATCC 25866; type: functional; procedure, shortened: as §1
[12] = system: Bifidobacterium breve; test: Antimicrobial activity against Bifidobacterium breve R0070; type: functional; procedure, shortened: as §1
[13] = system: Bifidobacterium animalis; test: Antimicrobial activity against 60 min 1 M HCl-stressed Bifidobacterium animalis ATCC 27536 after 18 hrs; type: functional
Procedure, shortened: (§2)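 Mid-log MRS culture pelleted and resuspended in MRS broth brought to pH 2.0 with 1 M HCl, held anaerobically at 37°C for 60 min, then subcultured in MRS (pH 6.5) for 24 h anaerobically before MIC testing by broth microdilution (as for unstressed cells). Table footnote gives 18 h anaerobic regrowth after the stress. MIC is the median of four repetitions.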

[14] = system: Bifidobacterium bifidum; test: Antimicrobial activity against 60 min 1 M HCl-stressed Bifidobacterium bifidum R0071 after 18 hrs; type: functional; procedure, shortened: as §2
[15] = system: Bifidobacterium bifidum; test: Antimicrobial activity against 60 min 1 M HCl-stressed Bifidobacterium bifidum BB12 after 18 hrs; type: functional; procedure, shortened: as §2
[16] = system: Bifidobacterium breve; test: Antimicrobial activity against 60 min 1 M HCl-stressed Bifidobacterium breve ATCC 15700 after 18 hrs; type: functional; procedure, shortened: as §2
[17] = system: Bifidobacterium breve; test: Antimicrobial activity against 60 min 1 M HCl-stressed Bifidobacterium breve R0070 after 18 hrs; type: functional; procedure, shortened: as §2
[18] = Antimicrobial activity against 60 min 1 M HCl-stressed Bifidobacterium infantis ATCC 15697 after 18 hrs; type: functional, Bifidobacterium longum subsp. infantis; settings: Bifidobacterium longum; procedure, shortened: as §2
[19] = system: Bifidobacterium longum; test: Antimicrobial activity against 60 min 1 M HCl-stressed Bifidobacterium longum ATCC 15707 after 18 hrs; type: functional; procedure, shortened: as §2
[20] = system: Bifidobacterium longum; test: Antimicrobial activity against 60 min 1 M HCl-stressed Bifidobacterium longum R0175 after 18 hrs; type: functional; procedure, shortened: as §2
[21] = system: Bifidobacterium longum; test: Antimicrobial activity against 60 min 1 M HCl-stressed Bifidobacterium longum P/N 601377 after 18 hrs; type: functional; procedure, shortened: as §2
[22] = system: Bifidobacterium pseudolongum; test: Antimicrobial activity against 60 min 1 M HCl-stressed Bifidobacterium pseudolongum ATCC 25562 after 18 hrs; type: functional; procedure, shortened: as §2
[23] = system: Bifidobacterium thermophilum; test: Antimicrobial activity against 60 min 1 M HCl-stressed Bifidobacterium thermophilum ATCC 25866 after 18 hrs; type: functional; procedure, shortened: as §2
[24] = system: Bifidobacterium animalis; test: Antimicrobial activity against 90 mins oxgall-stressed Bifidobacterium animalis ATCC 27536 after 18 hrs; type: functional
Procedure, shortened: (§3)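 Cells pelleted from mid-log MRS culture and resuspended in MRS (initial pH 6.5) with 0.3% (wt/vol) oxgall for 90 min anaerobically at 37°C. They were then regrown in MRS pH 6.5 for 24 h (footnote: 18 h) anaerobically and tested for MIC by the same broth microdilution assay. Median of four repetitions.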

[25] = system: Bifidobacterium bifidum; test: Antimicrobial activity against 90 mins oxgall-stressed Bifidobacterium bifidum R0071 after 18 hrs; type: functional; procedure, shortened: as §3
[26] = system: Bifidobacterium bifidum; test: Antimicrobial activity against 90 mins oxgall-stressed Bifidobacterium bifidum ATCC 15696 after 18 hrs; type: functional; procedure, shortened: as §3
[27] = system: Bifidobacterium bifidum; test: Antimicrobial activity against 90 mins oxgall-stressed Bifidobacterium bifidum BB12 after 18 hrs; type: functional; procedure, shortened: as §3
[28] = system: Bifidobacterium breve; test: Antimicrobial activity against 90 mins oxgall-stressed Bifidobacterium breve ATCC 15700 after 18 hrs; type: functional; procedure, shortened: as §3
[29] = system: Bifidobacterium breve; test: Antimicrobial activity against 90 mins oxgall-stressed Bifidobacterium breve R0070 after 18 hrs; type: functional; procedure, shortened: as §3
[30] = Antimicrobial activity against 90 mins oxgall-stressed Bifidobacterium infantis ATCC 15697 after 18 hrs; type: functional, Bifidobacterium longum subsp. infantis; settings: Bifidobacterium longum; procedure, shortened: as §3
[31] = system: Bifidobacterium longum; test: Antimicrobial activity against 90 mins oxgall-stressed Bifidobacterium longum ATCC 15707 after 18 hrs; type: functional; procedure, shortened: as §3
[32] = system: Bifidobacterium longum; test: Antimicrobial activity against 90 mins oxgall-stressed Bifidobacterium longum ATCC 15708 after 18 hrs; type: functional; procedure, shortened: as §3
[33] = system: Bifidobacterium longum; test: Antimicrobial activity against Bifidobacterium longum ATCC 15707; type: functional; procedure, shortened: as §1
[34] = system: Bifidobacterium longum; test: Antimicrobial activity against 90 mins oxgall-stressed Bifidobacterium longum R0175 after 18 hrs; type: functional; procedure, shortened: as §3
[35] = system: Bifidobacterium longum; test: Antimicrobial activity against 90 mins oxgall-stressed Bifidobacterium longum P/N 601377 after 18 hrs; type: functional; procedure, shortened: as §3
[36] = system: Bifidobacterium pseudolongum; test: Antimicrobial activity against 90 mins oxgall-stressed Bifidobacterium pseudolongum ATCC 25562 after 18 hrs; type: functional; procedure, shortened: as §3
[37] = system: Bifidobacterium thermophilum; test: Antimicrobial activity against 90 mins oxgall-stressed Bifidobacterium thermophilum ATCC 25866 after 18 hrs; type: functional; procedure, shortened: as §3
[38] = system: Bifidobacterium animalis; test: Antimicrobial activity against 90 mins hydrogen peroxide-stressed Bifidobacterium animalis ATCC 27536 after 18 hrs; type: functional
Procedure, shortened: (§4)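 Stress applied for 90 min at 37°C under anaerobic conditions, using MRS (initial pH 6.5) containing H2O2 at each strain's own inhibitory concentration. The H2O2 level was set beforehand by microplate tolerance testing. Challenged cells were regrown in MRS for 24 h (footnote: 18 h) before MIC testing by broth microdilution. Median of four repetitions.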

[39] = system: Bifidobacterium bifidum; test: Antimicrobial activity against 90 mins hydrogen peroxide-stressed Bifidobacterium bifidum R0071 after 18 hrs; type: functional; procedure, shortened: as §4
[40] = system: Bifidobacterium bifidum; test: Antimicrobial activity against 90 mins hydrogen peroxide-stressed Bifidobacterium bifidum BB12 after 18 hrs; type: functional; procedure, shortened: as §4
[41] = system: Bifidobacterium breve; test: Antimicrobial activity against 90 mins hydrogen peroxide-stressed Bifidobacterium breve ATCC 15700 after 18 hrs; type: functional; procedure, shortened: as §4
[42] = system: Bifidobacterium breve; test: Antimicrobial activity against 90 mins hydrogen peroxide-stressed Bifidobacterium breve R0070 after 18 hrs; type: functional; procedure, shortened: as §4
[43] = system: Bifidobacterium longum; test: Antimicrobial activity against 90 mins hydrogen peroxide-stressed Bifidobacterium longum ATCC 15707 after 18 hrs; type: functional; procedure, shortened: as §4
[44] = system: Bifidobacterium longum; test: Antimicrobial activity against 90 mins hydrogen peroxide-stressed Bifidobacterium longum ATCC 15708 after 18 hrs; type: functional; procedure, shortened: as §4
[45] = system: Bifidobacterium longum; test: Antimicrobial activity against 90 mins hydrogen peroxide-stressed Bifidobacterium longum R0175 after 18 hrs; type: functional; procedure, shortened: as §4
[46] = system: Bifidobacterium longum; test: Antimicrobial activity against 90 mins hydrogen peroxide-stressed Bifidobacterium longum P/N 601377 after 18 hrs; type: functional; procedure, shortened: as §4
[47] = system: Bifidobacterium thermophilum; test: Antimicrobial activity against 90 mins hydrogen peroxide-stressed Bifidobacterium thermophilum ATCC 25866 after 18 hrs; type: functional; procedure, shortened: as §4

`O=C(N[C@H](CO)[C@H](O)c1ccc([N+](=O)[O-])cc1)C(Cl)Cl` [CHLORAMPHENICOL] showed an MIC [1] of 7.8 µg/mL (≈ 24.1 µM), an MIC [2] of 1.9 µg/mL (≈ 5.88 µM) and an MIC [3] of 1.9 µg/mL (≈ 5.88 µM). The MIC [4] was 1.9 µg/mL (≈ 5.88 µM), the MIC [5] was 7.8 µg/mL (≈ 24.1 µM) and the MIC [6] was 62.5 µg/mL (≈ 193 µM). It also gave an MIC [7] of 31.2 µg/mL (≈ 96.6 µM), an MIC [8] of 7.8 µg/mL (≈ 24.1 µM) and an MIC [9] of 3.9 µg/mL (≈ 12.1 µM). The MIC [10] was 7.8 µg/mL (≈ 24.1 µM), the MIC [11] was 7.8 µg/mL (≈ 24.1 µM) and the MIC [12] was 7.8 µg/mL (≈ 24.1 µM). It also gave an MIC [13] of 1.9 µg/mL (≈ 5.88 µM), an MIC [14] of 7.8 µg/mL (≈ 24.1 µM) and an MIC [15] of 1.9 µg/mL (≈ 5.88 µM). For the same compound, the MIC [16] was 62.5 µg/mL (≈ 193 µM), the MIC [17] was 3.9 µg/mL (≈ 12.1 µM) and the MIC [18] was 0.98 µg/mL (≈ 3.03 µM). It also gave an MIC [19] of 7.8 µg/mL (≈ 24.1 µM), an MIC [20] of 3.9 µg/mL (≈ 12.1 µM) and an MIC [21] of 1.9 µg/mL (≈ 5.88 µM). For the same compound, the MIC [22] was 3.9 µg/mL (≈ 12.1 µM), the MIC [23] was 3.9 µg/mL (≈ 12.1 µM) and the MIC [24] was 1.9 µg/mL (≈ 5.88 µM). For the same compound, the MIC [25] was 3.9 µg/mL (≈ 12.1 µM), the MIC [26] was 3.9 µg/mL (≈ 12.1 µM) and the MIC [27] was 1.9 µg/mL (≈ 5.88 µM). For the same compound, the MIC [28] was 3.9 µg/mL (≈ 12.1 µM), the MIC [29] was 3.9 µg/mL (≈ 12.1 µM) and the MIC [30] was 0.98 µg/mL (≈ 3.03 µM). It also gave an MIC [31] of 1.9 µg/mL (≈ 5.88 µM), an MIC [32] of 0.98 µg/mL (≈ 3.03 µM) and an MIC [33] of 15.6 µg/mL (≈ 48.3 µM). It also gave an MIC [34] of 1.9 µg/mL (≈ 5.88 µM), an MIC [35] of 1.9 µg/mL (≈ 5.88 µM) and an MIC [36] of 0.98 µg/mL (≈ 3.03 µM). It also gave an MIC [37] of 3.9 µg/mL (≈ 12.1 µM), an MIC [38] of 3.9 µg/mL (≈ 12.1 µM) and an MIC [39] of 1.9 µg/mL (≈ 5.88 µM). The MIC [40] was 1.9 µg/mL (≈ 5.88 µM), the MIC [41] was 1.9 µg/mL (≈ 5.88 µM) and the MIC [42] was 1.9 µg/mL (≈ 5.88 µM). It also gave an MIC [43] of 1.9 µg/mL (≈ 5.88 µM), an MIC [44] of 3.9 µg/mL (≈ 12.1 µM) and an MIC [45] of 1.9 µg/mL (≈ 5.88 µM). For the same compound, the MIC [46] was 1.9 µg/mL (≈ 5.88 µM) and the MIC [47] was 1.9 µg/mL (≈ 5.88 µM).
